The source of these data is article PMC6468299 (Nucleic Acids Research, 2019).

Broadly, the IC50 is the concentration that inhibits the measured activity by half. Read a low IC50 as higher potency. As usually defined, the IC90 is the concentration needed for an effect of 90%. Read a high IC90 as weaker potency. As usually defined, the CC50 is the concentration at which the toxic effect on the cells reaches its halfway point. A lower CC50 goes with harm at low concentration.

One data set addresses DNA polymerase β (Pol-β) (Homo sapiens, UniProt P06746). Briefly: DNA polymerase inhibition assay, Pol-β. The following applies: 1 h, 3H-dTTP incorporation. It counts as biochemical. In outline: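 Reactions contained 25 μM each dATP/dCTP/dGTP, 25 nM TTP plus 1 μCi ³H-TTP, 160 nM template/primer, and serially diluted test nucleotide (0–200 μM). Incubation was 1 h at 37°C. DNA was TCA-precipitated, washed and counted; inhibition was taken from reduced incorporation. ddNTPs served as positive control.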

In another data set the target is T1, DNA polymerase α (Pol-α) (Homo sapiens, UniProt P09884).
T1 sequence (P09884 1-1462): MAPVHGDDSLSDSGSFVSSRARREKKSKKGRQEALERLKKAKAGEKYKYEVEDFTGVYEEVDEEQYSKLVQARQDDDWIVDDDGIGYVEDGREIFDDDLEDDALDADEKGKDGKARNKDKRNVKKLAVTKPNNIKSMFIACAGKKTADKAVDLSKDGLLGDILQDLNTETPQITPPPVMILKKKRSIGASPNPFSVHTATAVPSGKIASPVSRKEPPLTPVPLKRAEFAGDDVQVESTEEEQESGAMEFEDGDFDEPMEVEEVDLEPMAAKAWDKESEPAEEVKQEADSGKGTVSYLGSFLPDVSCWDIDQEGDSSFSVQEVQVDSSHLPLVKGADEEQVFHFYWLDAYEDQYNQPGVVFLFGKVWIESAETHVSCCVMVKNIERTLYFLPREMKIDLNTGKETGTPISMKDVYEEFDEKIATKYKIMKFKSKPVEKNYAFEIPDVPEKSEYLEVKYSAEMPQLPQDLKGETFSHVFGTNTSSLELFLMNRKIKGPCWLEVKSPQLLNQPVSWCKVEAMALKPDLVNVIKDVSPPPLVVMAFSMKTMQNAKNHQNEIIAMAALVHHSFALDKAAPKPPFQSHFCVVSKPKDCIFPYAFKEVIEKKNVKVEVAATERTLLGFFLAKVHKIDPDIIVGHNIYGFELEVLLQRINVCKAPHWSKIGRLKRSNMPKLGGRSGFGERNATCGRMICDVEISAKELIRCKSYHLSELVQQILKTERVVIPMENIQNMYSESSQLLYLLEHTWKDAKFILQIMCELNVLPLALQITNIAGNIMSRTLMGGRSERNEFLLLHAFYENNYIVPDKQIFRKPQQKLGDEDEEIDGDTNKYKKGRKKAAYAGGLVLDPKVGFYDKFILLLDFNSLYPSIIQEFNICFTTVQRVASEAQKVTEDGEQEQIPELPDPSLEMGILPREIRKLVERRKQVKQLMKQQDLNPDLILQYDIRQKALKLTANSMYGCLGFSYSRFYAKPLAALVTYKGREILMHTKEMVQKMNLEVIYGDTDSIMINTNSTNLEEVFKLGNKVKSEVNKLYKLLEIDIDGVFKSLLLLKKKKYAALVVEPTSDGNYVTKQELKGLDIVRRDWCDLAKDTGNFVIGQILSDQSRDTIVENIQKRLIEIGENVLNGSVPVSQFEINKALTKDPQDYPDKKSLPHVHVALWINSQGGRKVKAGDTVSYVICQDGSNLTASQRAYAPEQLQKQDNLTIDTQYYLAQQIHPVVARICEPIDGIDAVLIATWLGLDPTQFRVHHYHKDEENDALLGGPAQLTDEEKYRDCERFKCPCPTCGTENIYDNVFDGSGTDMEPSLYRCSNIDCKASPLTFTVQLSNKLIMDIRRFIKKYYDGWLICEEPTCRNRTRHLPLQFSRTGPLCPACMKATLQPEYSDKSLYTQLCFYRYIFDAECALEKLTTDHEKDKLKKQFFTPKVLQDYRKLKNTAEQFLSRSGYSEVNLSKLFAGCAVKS
Kind of data set: DNA polymerase inhibition assay, Pol-α. It counts as biochemical.

The target in the next data set is T2, DNA polymerase γ (Pol-γ) (Homo sapiens, UniProt P54098).
T2 sequence (P54098 1-1239): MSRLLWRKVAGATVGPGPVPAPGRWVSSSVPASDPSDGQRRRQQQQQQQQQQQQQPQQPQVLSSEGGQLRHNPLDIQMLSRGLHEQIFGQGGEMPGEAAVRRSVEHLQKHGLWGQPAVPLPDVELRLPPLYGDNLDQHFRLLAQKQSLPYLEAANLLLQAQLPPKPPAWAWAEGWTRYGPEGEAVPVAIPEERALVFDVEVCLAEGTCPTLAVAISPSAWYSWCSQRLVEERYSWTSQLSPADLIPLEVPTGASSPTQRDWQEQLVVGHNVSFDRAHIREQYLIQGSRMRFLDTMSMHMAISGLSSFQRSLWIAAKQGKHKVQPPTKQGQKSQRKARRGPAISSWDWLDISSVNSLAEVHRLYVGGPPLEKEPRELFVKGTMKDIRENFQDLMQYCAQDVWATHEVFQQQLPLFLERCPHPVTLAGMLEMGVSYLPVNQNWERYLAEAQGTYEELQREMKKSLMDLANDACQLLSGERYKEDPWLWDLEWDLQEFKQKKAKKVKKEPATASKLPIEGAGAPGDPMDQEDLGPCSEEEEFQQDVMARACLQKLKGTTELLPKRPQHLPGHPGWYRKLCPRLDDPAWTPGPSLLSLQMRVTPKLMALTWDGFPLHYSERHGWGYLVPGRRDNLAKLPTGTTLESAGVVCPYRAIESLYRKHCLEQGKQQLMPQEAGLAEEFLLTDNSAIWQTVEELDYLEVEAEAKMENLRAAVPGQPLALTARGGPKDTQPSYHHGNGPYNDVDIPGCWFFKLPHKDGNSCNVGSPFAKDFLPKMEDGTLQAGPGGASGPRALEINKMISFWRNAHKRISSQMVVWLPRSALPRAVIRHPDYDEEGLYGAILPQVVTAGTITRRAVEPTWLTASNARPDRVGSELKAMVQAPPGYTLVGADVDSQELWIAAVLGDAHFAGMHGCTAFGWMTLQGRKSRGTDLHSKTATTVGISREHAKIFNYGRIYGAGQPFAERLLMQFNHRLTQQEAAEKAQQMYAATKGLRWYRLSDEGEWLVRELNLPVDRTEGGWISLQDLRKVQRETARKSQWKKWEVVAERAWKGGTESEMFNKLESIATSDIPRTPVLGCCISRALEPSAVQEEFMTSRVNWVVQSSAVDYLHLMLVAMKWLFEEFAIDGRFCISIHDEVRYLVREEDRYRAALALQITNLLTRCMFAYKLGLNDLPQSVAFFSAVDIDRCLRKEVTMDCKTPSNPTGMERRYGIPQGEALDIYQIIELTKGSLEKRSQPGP
Briefly: DNA polymerase inhibition assay, Pol-γ. Particulars: 1 h, 3H-dTTP incorporation. It counts as biochemical. In outline:
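Reactions contained 25 μM each dATP/dCTP/dGTP, 25 nM TTP plus 1 μCi ³H-TTP, 160 nM template/primer, and serially diluted test nucleotide (0–200 μM). Incubation was 1 h at 37°C, stopped with TCA (10% final). DNA was precipitated 40 min at 4°C, washed and scintillation-counted; inhibition was taken from reduced radioactivity.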

A short description of data set [1]: Cytotoxicity, sulforhodamine B assay, COLO 205. The format is cell-based, human. Particulars: human, COLO 205 cells (intestine), day 11. The method in brief:
(§1)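 Cells were grown 1 week in glucose- or galactose-containing medium, then seeded in 96-well plates. iCell cardiomyocytes were seeded on gelatin-coated plates and grown 5 days. Test compounds in 1:1 ethanol:water were added at each media change on days 0, 3, 7 and 10 (four doses), at up to 250 μM. Final ethanol was 2.5% at 250 μM and 1% otherwise. Total protein was read by sulforhodamine B on day 11. CC50 was fitted from triplicates.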
A general note: The SRB assay estimates cell density from bound dye.

Data set [2] is described as follows: Cytotoxicity, sulforhodamine B assay, iCell cardiomyocytes. Particulars: human, iCell cardiomyocytes (heart). The format is cell-based. In outline: as §1
The test system of a further data set is SNB-78 (CNS). Kind of data set: Cytotoxicity, sulforhodamine B assay, SNB-78. It counts as cell-based, human. The following applies: SNB-78. In outline:
as §1

Data set [3] can be described thus: Cytotoxicity, sulforhodamine B assay, SNB-78. The format is cell-based, human. Particulars: human, SNB-78 cells (CNS), day 11. In outline:
as §1

Data set [4] in a line: Cytotoxicity, sulforhodamine B assay, SkMC. It counts as cell-based, human. Particulars: human, SkMC cells (muscle), CC50, SkMC, day 11. The method in brief: as §1
Data set [5] in a line: Cytotoxicity, sulforhodamine B assay, Molt-4. The following applies: human, Molt-4 cells (blood), day 11. It counts as cell-based, human. In outline: as §1
Data set [6] in a line: Cytotoxicity, sulforhodamine B assay, Caki-1. It counts as cell-based, human. Particulars: human, Caki-1 cells (kidney), day 11. In outline: as §1
Data set [7] is described as follows: Cytotoxicity, sulforhodamine B assay, HepG2. It counts as cell-based, human. The following applies: human, HepG2 cells (liver), day 11, four doses. The method in brief: as §1
[8] abbreviates: Pol-α, 1 h, 3H-dTTP incorporation.

Read-outs that look alike come from different tables or passages of the source.

For the molecule `O=P(O)(O)OP(=O)(O)OP(=O)(O)OC[C@H]1O[C@@H](n2cnc3c(O)ncnc32)[C@H](F)[C@@H]1O` [2′-F-ITP], the concentration for half-maximal inhibition (IC50) against DNA polymerase β (Pol-β), against DNA polymerase α (Pol-α) (setting [8]) and on DNA polymerase γ (Pol-γ) was more than 200 µM throughout. Also, the IC90 against DNA polymerase β (Pol-β), at DNA polymerase α (Pol-α) (setting [8]) and on DNA polymerase γ (Pol-γ) was more than 200 µM throughout.

`CC(C)OC(=O)[C@H](C)N[P@](=O)(OC[C@H]1O[C@@H](n2ccc(=O)[nH]c2=O)[C@](C)(F)[C@@H]1O)Oc1ccccc1` [SOF, Sofosbuvir]: the CC50 at 11 days is 123 µM in data set [1] (CC50, COLO 205, Galactose media); 155 µM in data set [1] (CC50, COLO 205, Glucose media); more than 250 µM in data set [2]; 120 µM in [3] (CC50, SNB-78, Galactose media); more than 250 µM in [3] (CC50, SNB-78, Glucose media); more than 250 µM in data set [4] (Galactose media). For the same molecule, the CC50 at 11 days in [4] (Glucose media) was more than 250 µM; in [5] (CC50, Molt-4, Galactose media) it was more than 250 µM; in data set [5] (CC50, Molt-4, Glucose media), more than 250 µM; in data set [6] (CC50, Caki-1, Galactose media), more than 250 µM; in [6] (CC50, Caki-1, Glucose media), more than 250 µM; in data set [7] (CC50, HepG2, Galactose media), 97 µM. This molecule showed a CC50 at 11 days in [7] (CC50, HepG2, Glucose media) of 114 µM. For the same molecule, the “decrease of CC50 in galactose compared to glucose media” value with SNB-78 (CNS) is 2–10 fold.

`C[C@@]1(CO)[C@H](O)CC[C@@]2(C)[C@H]1CC[C@H]1C[C@@H]3C[C@@]12CC[C@]3(O)CO` [Aphidicolin, reference compound] displayed an IC90 against DNA polymerase α (Pol-α) of 16.5 µM.

At DNA polymerase β (Pol-β), “dideoxy nucleoside 5′ triphosphates [ddNTP, reference compound]” came in with a concentration for half-maximal inhibition (IC50) of 0.06 µM and a concentration for an effect of 90% (IC90) of 0.65 µM. Also, at DNA polymerase γ (Pol-γ), the 50% inhibitory concentration (IC50) is 0.35 µM and the IC90 was 8.65 µM.
